The values below come from ChEMBL document CHEMBL1137338, “Effects of substitution on 9-(3-bromo-4-fluorophenyl)-5,9-dihydro-3H,4H-2,6-dioxa-4- azacyclopenta[b]naphthalene-1,8-dione, a dihydropyridine ATP-sensitive potassium channel opener” (J Med Chem, 2006).

Assay [1] concerns the target T1, Sulfonylurea receptor 2, Kir6.2 (Homo sapiens, UniProt O60706+Q14654). Put plainly: Activity against pig bladder KATP channel opening assessed as ability to relax spontaneous bladder contraction. The assay is classed as functional, Sus scrofa. The conditions noted are these: target entry is the homologue from another species. The method in brief: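 Spontaneously contracting detrusor strips were taken from near the trigonal region of Landrace pig bladder. Increasing concentrations of test agent were applied, and the reduction in area under the curve (AUC) of the spontaneous contractions was measured.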

For assay [2], the target named is T1, Sulfonylurea receptor 2, Kir6.2. The experiment in a line: (§1) Activity against pig bladder KATP channel opening assessed as ability to relax field-stimulated pig detrusor. The class given is functional, Sus scrofa. The settings on record: target entry is the homologue from another species.
Assay [3] shares this target. The experiment in a line: (§2) Ability to open human urinary bladder Kir6.2 channel containing SUR2B in Ltk cells by FLIPR assay. The assay is classed as functional, cell-based. The essentials: (§3)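 Ltk- cells stably transfected with the Kir6.2/SUR2B exon 17- splice variant. Membrane potential was followed with DiBAC dye in a 96-well cell-based kinetic fluorescence (FLIPR) assay. The highest concentration tested was 10 µM. Each compound's maximal fluorescence response was expressed as % of the response to the reference opener.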

Assay [4] deals with T2, Sulfonylurea receptor 2, Kir6.2 (Homo sapiens) (UniProt Q14654+O60706). Put plainly: Activity against pig bladder KATP channel opening assessed as ability to relax field-stimulated pig detrusor relative to P1075. The assay is classed as functional. The conditions noted are these: Sus scrofa; target entry is the homologue from another species.
Assay [5] addresses T2, Sulfonylurea receptor 2, Kir6.2 (Homo sapiens). Put plainly: Ability to open human urinary bladder Kir6.2 containing SUR2B in Ltk cells by FLIPR assay relative to P1075. The assay is classed as functional, cell-based. The essentials:
as §3

For assay [6] the target is unchanged. Described as §2. The settings on record: filed as partial agonist. The class given is functional, cell-based. The essentials:
as §3

Assay [7] has the same target. The experiment in a line: Activity against pig bladder KATP channel opening assessed as ability to relax spontaneous bladder contraction relative to P1075. The assay is classed as functional. The conditions noted are these: Sus scrofa; target entry is the homologue from another species.
Assay [8] shares this target. The assay is described as §1. The assay is classed as functional. The settings on record: Sus scrofa; filed as agonist; target entry is the homologue from another species.

A value given as a limit tells only on which side of the number the result lay.

T1 sequence (Q14654 whole entry): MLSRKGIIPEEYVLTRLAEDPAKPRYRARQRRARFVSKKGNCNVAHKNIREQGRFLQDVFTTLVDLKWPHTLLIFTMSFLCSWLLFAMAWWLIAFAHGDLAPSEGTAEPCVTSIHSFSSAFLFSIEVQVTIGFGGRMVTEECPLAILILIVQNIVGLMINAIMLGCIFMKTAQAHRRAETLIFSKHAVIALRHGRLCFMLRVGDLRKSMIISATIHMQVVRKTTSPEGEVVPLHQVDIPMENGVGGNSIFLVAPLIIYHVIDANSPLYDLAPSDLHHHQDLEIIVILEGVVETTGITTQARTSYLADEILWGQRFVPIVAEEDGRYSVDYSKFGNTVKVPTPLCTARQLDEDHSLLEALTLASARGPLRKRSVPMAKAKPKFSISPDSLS
T1 sequence (O60706 whole entry): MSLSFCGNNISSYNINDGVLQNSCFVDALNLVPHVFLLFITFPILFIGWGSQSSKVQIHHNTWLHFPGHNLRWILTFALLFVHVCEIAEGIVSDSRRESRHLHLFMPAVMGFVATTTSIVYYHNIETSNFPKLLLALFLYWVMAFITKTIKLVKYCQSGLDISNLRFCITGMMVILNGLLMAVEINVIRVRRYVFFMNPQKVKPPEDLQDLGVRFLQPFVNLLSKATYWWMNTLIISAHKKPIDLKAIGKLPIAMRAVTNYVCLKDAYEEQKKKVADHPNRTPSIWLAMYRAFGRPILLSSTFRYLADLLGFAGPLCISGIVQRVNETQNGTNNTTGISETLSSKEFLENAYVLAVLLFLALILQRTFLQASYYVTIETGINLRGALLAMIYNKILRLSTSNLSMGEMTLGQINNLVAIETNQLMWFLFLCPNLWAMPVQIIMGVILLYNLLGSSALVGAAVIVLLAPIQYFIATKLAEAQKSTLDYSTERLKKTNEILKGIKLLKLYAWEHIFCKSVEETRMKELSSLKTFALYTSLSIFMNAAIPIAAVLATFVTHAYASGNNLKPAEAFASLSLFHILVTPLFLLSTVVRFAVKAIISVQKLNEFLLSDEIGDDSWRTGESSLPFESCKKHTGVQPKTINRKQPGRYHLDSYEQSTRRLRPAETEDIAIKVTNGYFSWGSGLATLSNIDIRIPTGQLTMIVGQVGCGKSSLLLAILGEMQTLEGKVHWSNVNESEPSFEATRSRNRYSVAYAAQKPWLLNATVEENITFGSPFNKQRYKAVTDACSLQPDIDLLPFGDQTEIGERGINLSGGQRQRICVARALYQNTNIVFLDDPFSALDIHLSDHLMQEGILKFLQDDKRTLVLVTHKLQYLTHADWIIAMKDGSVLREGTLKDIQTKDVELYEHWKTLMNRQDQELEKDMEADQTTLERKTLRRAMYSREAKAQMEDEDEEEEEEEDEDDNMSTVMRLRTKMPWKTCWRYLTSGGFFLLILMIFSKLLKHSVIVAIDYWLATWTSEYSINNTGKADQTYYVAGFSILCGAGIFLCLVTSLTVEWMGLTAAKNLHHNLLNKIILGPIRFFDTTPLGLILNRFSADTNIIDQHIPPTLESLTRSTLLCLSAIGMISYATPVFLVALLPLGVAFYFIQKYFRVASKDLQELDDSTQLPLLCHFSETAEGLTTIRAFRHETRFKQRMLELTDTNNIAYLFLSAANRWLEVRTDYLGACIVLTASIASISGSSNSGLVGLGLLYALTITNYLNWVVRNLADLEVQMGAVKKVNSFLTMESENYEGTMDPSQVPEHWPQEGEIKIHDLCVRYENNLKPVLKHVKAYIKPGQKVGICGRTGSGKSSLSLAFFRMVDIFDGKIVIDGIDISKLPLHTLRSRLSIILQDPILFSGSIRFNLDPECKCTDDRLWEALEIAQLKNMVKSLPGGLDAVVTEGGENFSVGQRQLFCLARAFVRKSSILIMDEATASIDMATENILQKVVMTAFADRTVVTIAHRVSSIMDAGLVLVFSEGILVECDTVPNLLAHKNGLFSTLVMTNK

On to `CC[C@H]1OCC(O)=C2C1=NC1=C(C(=O)COC1)[C@H]2c1ccc(Cl)c(Cl)c1` (stereo in doubt; 74b) [listing 1 of 2 here], for which the EC50 in assay [1] is 55 nM; in assay [2], 2290 nM; in assay [3], 170 nM.

As for `O=C1COCC2=C1[C@@H](c1ccc(F)c(Br)c1)C1=C(O)O[C@@H](c3ccccc3)C1=N2` (relative stereo), the Efficacy was found to be 91% in assay [4] and 68% in assay [5]. In addition, the EC50 in assay [2] is 1290 nM; in assay [3] it was 257 nM.

Regarding `CC(C)[C@@H]1OC(O)=C2C1=NC1=C(C(=O)COC1)[C@H]2c1ccc(F)c(Br)c1` (relative stereo), in assay [4], the Efficacy was 97%. Moreover, the values for the EC50 in assay [2] and in assay [3] were 1200 nM and greater than 10000 nM, respectively.

In the case of `CC[C@H]1OCC(O)=C2C1=NC1=C(C(=O)COC1)[C@H]2c1ccc(F)c(Br)c1` (racemic), in assay [6], the Activity result is “Partial agonist”. Further, in assay [5], the Efficacy came out at 30%.

Regarding `CC[C@H]1OCC(O)=C2C1=NC1=C(C(=O)COC1)[C@H]2c1ccc(F)c(Cl)c1` (racemic), the Activity entry in assay [6] was “Partial agonist”. In assay [5], this molecule came in with an Efficacy of 30%.

Turning to `CCC(C)(C)NC(=NC#N)Nc1cccnc1`, the EC50 was 21.9 nM in assay [1], 85.1 nM in assay [2] and 52.5 nM in assay [3].

On to `CCCC[C@H]1OC(O)=C2C1=NC1=C(C(=O)COC1)[C@H]2c1ccc(F)c(Br)c1` (stereo in doubt; 29b) [listing 1 of 2 here], for which the EC50 in assay [1] is 331 nM; in assay [2], 1660 nM; in assay [3], 851 nM.

As to `C[C@](O)(C(=O)Nc1ccc(C(=O)c2ccccc2)cc1)C(F)(F)F`, the Efficacy was determined as 99% in assay [4], 100% in assay [7] and 100% in assay [5].

In the case of `CC[C@H]1OC(O)=C2C1=NC1=C(C(=O)C(C)(C)OC1)[C@H]2c1ccc(F)c(Br)c1` (stereo in doubt; 36b), the Activity entry in assay [6] was “Partial agonist”. The molecule also registered an Efficacy in assay [5] of 34%.

As to `O=C1COCC2=C1C(c1ccc(F)c(Br)c1)C1=C(O)OCC1=N2` (stereo in doubt; 6b) [listing 1 of 2 here], the results for the Efficacy in assay [4], in assay [7] and in assay [5] were 88%, 100% and 101%, respectively.

As to `CC[C@H]1OCC(O)=C2C1=NC1=C(C(=O)COC1)[C@H]2c1ccc(Cl)c(Cl)c1` (stereo in doubt; 74b) [listing 2 of 2 here], the Efficacy was 41% in assay [4], 92% in assay [7] and 57% in assay [5]. For the same molecule, the Activity result in assay [6] was “Partial agonist”.

In the case of `CC(C)C[C@@H]1OC(O)=C2C1=NC1=C(C(=O)COC1)[C@H]2c1ccc(F)c(Br)c1` (relative stereo), the Efficacy was found to be 74% in assay [4] and 83% in assay [5]. Also, the EC50 was 129 nM in assay [2] and 27.5 nM in assay [3].

For the molecule `CCC[C@H]1OC(O)=C2C1=NC1=C(C(=O)COC1)[C@H]2c1ccc(F)c(I)c1` (stereo in doubt; 41b), the figures for the EC50 in assay [2] and in assay [3] were 229 nM and 26.9 nM, respectively.

As for `CC[C@H]1OC(O)=C2C1=NC1=C(C(=O)CSC1)[C@H]2c1ccc(F)c(Br)c1` (relative stereo), the Efficacy in assay [4] worked out at 100%; in assay [5], 15%. Besides, the Activity entry was “Agonist” in assay [8] and “Partial agonist” in assay [6].

For `C[C@@H]1OCC2=C(C1=O)[C@H](c1ccc(F)c(Br)c1)C1=C(O)OCC1=N2` (stereo in doubt; 8a), the Activity result in assay [6] was “Partial agonist”. In assay [5], the Efficacy is 15%.

Consider `O=C1COCC2=C1C(c1ccc(F)c(Br)c1)C1=C(O)COCC1=N2` (stereo not given), for which the Efficacy in assay [4] was 97%; in assay [5] it was 87%. Also, the EC50 in assay [2] is 126 nM; in assay [3], 27.5 nM.

Take `CC[C@@H]1OCC2=C(C1=O)[C@@H](c1ccc(F)c(Br)c1)C1=C(O)OCC1=N2` (stereo in doubt; 10b): the EC50 is 891 nM in assay [2] and 1380 nM in assay [3].

As to `CC(C)C[C@H]1OC(O)=C2C1=NC1=C(C(=O)COC1)[C@H]2c1ccc(F)c(Br)c1` (stereo in doubt; 31b), the results for the EC50 in assay [2] and in assay [3] were 102 nM and 10000 nM, respectively.

In the case of `CC[C@H]1OCC(O)=C2C1=NC1=C(C(=O)COC1)[C@H]2c1ccc(Cl)c(Cl)c1` (racemic), in assay [6], the Activity result is “Partial agonist”. This molecule also registered an Efficacy in assay [5] of 58%.

Regarding `CC[C@H]1OCC(O)=C2C1=NC1=C(C(=O)COC1)[C@H]2c1ccc(Br)c(Cl)c1` (stereo in doubt; 76b) [listing 1 of 2 here], the Efficacy in assay [4] came to 38%; in assay [7], 97%; in assay [5], 37%. Further, in assay [6], the Activity entry is “Partial agonist”.

For the molecule `CC[C@H]1OC(O)=C2C1=NC1=C(C(=O)COC1)[C@H]2c1ccc(F)c(Br)c1` (racemic), the Efficacy came to 88% in assay [4] and 40% in assay [5]. Besides, the Activity result in assay [8] is “Agonist”; in assay [6], “Partial agonist”.

In the case of `CC[C@H]1OC(O)=C2C1=NC1=C(C(=O)COC1)[C@H]2c1ccc(F)c(Br)c1` (stereo in doubt; 21b) [listing 1 of 2 here], the EC50 in assay [1] was 19.1 nM; in assay [2], 282 nM; in assay [3], 170 nM.

For `CC[C@H]1OCC(O)=C2C1=NC1=C(C(=O)COC1)[C@H]2c1ccc(F)c(Br)c1` (stereo in doubt; 71a) [listing 1 of 2 here], the EC50 is 129 nM in assay [1], 2040 nM in assay [2] and 170 nM in assay [3].

Take `CCC[C@H]1OC(O)=C2C1=NC1=C(C(=O)COC1)[C@H]2c1ccc(F)c(Cl)c1` (stereo in doubt; 39b) [listing 1 of 2 here]: the Efficacy in assay [4] came to 66%; in assay [5] it was 39%. Also, the Activity result in assay [6] was “Partial agonist”.

In the case of `CCc1cc(C#N)ccc1Nc1c(N[C@H](C)C(C)(C)C)c(=O)c1=O`, the figures for the Efficacy in assay [4], in assay [7] and in assay [5] were 94%, 100% and 71%, respectively. Moreover, the EC50 is 102 nM in assay [1], 676 nM in assay [2] and 2340 nM in assay [3].

As to `C[C@@H]1OCC2=C(C1=O)[C@H](c1ccc(F)c(Br)c1)C1=C(O)OCC1=N2` (stereo in doubt; 8b), the Activity entry in assay [6] was “Partial agonist”. Also, the Efficacy in assay [5] was 16%.

For the molecule `CC1(C)Oc2ccc(C#N)cc2[C@H](N2CCCC2=O)[C@H]1O` (single isomer, unassigned), the Efficacy in assay [4] is 99%; in assay [7], 100%; in assay [5], 83%.

In the case of `O=C1COCC2=C1[C@@H](c1ccc(F)c(Br)c1)C1=C(COC1=O)N2`, the Efficacy was determined as 95% in assay [4] and 107% in assay [5]. In addition, the EC50 in assay [2] is 589 nM; in assay [3], 63.1 nM.

Take `CC[C@H]1OC(O)=C2C1=NC1=C(C(=O)COC1)[C@H]2c1ccc(F)c(Br)c1` (stereo in doubt; 21b) [listing 2 of 2 here]: the Efficacy in assay [4] came out at 77%; in assay [7], 96%; in assay [5], 46%. In addition, the Activity entry in assay [6] is “Partial agonist”.

Turning to `C[C@@H]1OCC2=C(C1=O)[C@@H](c1ccc(F)c(Br)c1)C1=C(O)OCC1=N2` (stereo in doubt; 7a), the Activity entry in assay [6] was “Partial agonist”. The Efficacy in assay [5] came to 17%.

Consider `CCC[C@H]1OC(O)=C2C1=NC1=C(C(=O)COC1)[C@H]2c1ccc(F)c(Br)c1` (racemic) [listing 1 of 2 here], for which the values for the Efficacy in assay [4] and in assay [5] were 90% and 36%, respectively. Further, the Activity entry in assay [8] is “Agonist”; in assay [6], “Partial agonist”.

Regarding `CCCC[C@H]1OC(O)=C2C1=NC1=C(C(=O)COC1)[C@H]2c1ccc(F)c(Br)c1` (stereo in doubt; 29b) [listing 2 of 2 here], the Efficacy in assay [4] is 51%; in assay [7], 100%; in assay [5], 68%.

With `CCC[C@H]1OC(O)=C2C1=NC1=C(C(=O)COC1)[C@H]2c1ccc(F)c(Br)c1` (racemic) [listing 2 of 2 here], the EC50 is 794 nM in assay [2] and 155 nM in assay [3].

On to `CC[C@H]1OCC(O)=C2C1=NC1=C(C(=O)COC1)[C@H]2c1ccc(F)c(Br)c1` (stereo in doubt; 71a) [listing 2 of 2 here], for which the Efficacy in assay [4] worked out at 54%; in assay [7], 98%; in assay [5] it was 40%. The Activity result in assay [6] is “Partial agonist”.

For `CCC[C@H]1OC(O)=C2C1=NC1=C(C(=O)COC1)[C@H]2c1ccc(F)c(Br)c1` (stereo in doubt; 23b), the Efficacy in assay [4] was found to be 34%; in assay [7], 99%; in assay [5], 45%. Also, the Activity result in assay [6] was “Partial agonist”.

Turning to `O=C1COCC2=C1C(c1ccc(F)c(Br)c1)C1=C(O)OCC1=N2` (stereo in doubt; 6b) [listing 2 of 2 here], the EC50 is 0.676 nM in assay [1], 214 nM in assay [2] and 37.2 nM in assay [3].

Turning to `CC[C@H]1OCC(O)=C2C1=NC1=C(C(=O)COC1)[C@H]2c1ccc(Br)c(Cl)c1` (stereo in doubt; 76b) [listing 2 of 2 here], the EC50 in assay [1] is 245 nM; in assay [2], 13500 nM; in assay [3], 245 nM.

For `CCC[C@H]1OC(O)=C2C1=NC1=C(C(=O)COC1)[C@H]2c1ccc(F)c(Cl)c1` (stereo in doubt; 39b) [listing 2 of 2 here], the figures for the EC50 in assay [2] and in assay [3] were 129 nM and 91.2 nM, respectively.

`CCC(C)(C)/N=C(\NC#N)Nc1cccnc1`: the Efficacy turned out to be 99% in assay [4], 100% in assay [7] and 101% in assay [5].
